Reference: ChEMBL document CHEMBL4402581, “Monohydrazone Based G-Quadruplex Selective Ligands Induce DNA Damage and Genome Instability in Human Cancer Cells” (J Med Chem, 2020)
Active and inactive are the calls of the source. The rule behind the calls is not given here.

Key:
Quadruplex DNA [1] = assay: Effect on c-Kit1 G4 quadruplex DNA architecture at 10 mol.equiv by circular dichroism spectral analysis; format: nucleic-acid assay
How it was run: (§1)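 CD spectra of 15 μM G4s or 30 μM hairpin in 20 mM K phosphate pH 7.0 with 5 mM KCl, after annealing. Recorded at 20 °C over 230–360 nm, three scans averaged, buffer baseline subtracted. Ligand was added at 10 mol equiv to the folded DNA from a 10 mM DMSO stock.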

Quadruplex DNA [2] = assay: Effect on human Tel23 G4 quadruplex DNA architecture at 10 mol.equiv by circular dichroism spectral analysis; format: nucleic-acid assay; how it was run: as §1
Quadruplex DNA [3] = assay: Stabilization of c-Kit1 G4 quadruplex DNA assessed as change in melting temperature at 10 mol.equiv by circular dichroism melting assay; format: nucleic-acid assay
How it was run: (§2)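 CD melting from 20 to 100 °C at 1 °C/min, monitored at 264 nm (c-Kit1, c-Kit2, c-Myc, Tel23-p), 287 nm (Tel23-h) or 280 nm (hairpin). Ligand was at 10 mol equiv with folded DNA (15 μM G4, 30 μM hairpin). ΔTm is Tm with ligand minus Tm without, from curve fits, averaged over triplicates.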

Quadruplex DNA [4] = assay: Stabilization of parallel Tel23 G4 quadruplex DNA assessed as change in melting temperature at 10 mol.equiv by circular dichroism melting assay; format: nucleic-acid assay; how it was run: as §2
Quadruplex DNA [5] = assay: Effect on parallel Tel23 G4 quadruplex DNA architecture at 10 mol.equiv by circular dichroism spectral analysis; format: nucleic-acid assay; how it was run: as §1
Quadruplex DNA [6] = assay: Effect on c-Myc G4 quadruplex DNA architecture at 10 mol.equiv by circular dichroism spectral analysis; format: nucleic-acid assay; how it was run: as §1
[7] = Effect on hairpin-duplex DNA architecture at 10 mol.equiv by circular dichroism spectral analysis; how it was run: as §1
[8] = Stabilization of hairpin-duplex DNA assessed as change in melting temperature at 10 mol.equiv by circular dichroism melting assay; how it was run: as §2
Quadruplex DNA [9] = assay: Stabilization of human Tel23 G4 quadruplex DNA assessed as change in melting temperature at 10 mol.equiv by circular dichroism melting assay; format: nucleic-acid assay; how it was run: as §2
Quadruplex DNA [10] = assay: Stabilization of c-Myc G4 quadruplex DNA assessed as change in melting temperature at 10 mol.equiv by circular dichroism melting assay; format: nucleic-acid assay; how it was run: as §2
Quadruplex DNA [11] = assay: Effect on c-Kit2 G4 quadruplex DNA architecture at 10 mol.equiv by circular dichroism spectral analysis; format: nucleic-acid assay; how it was run: as §1
Quadruplex DNA [12] = assay: Stabilization of c-Kit2 G4 quadruplex DNA assessed as change in melting temperature at 10 mol.equiv by circular dichroism melting assay; format: nucleic-acid assay; how it was run: as §2
Quadruplex DNA [13] = assay: Stabilization of G4 quadruplex DNA in human U2OS cells assessed as colocalization of TRF2/[…] foci at 10 uM incubated for 24 hrs by immunofluorescence microscopy (reference value: 18.4 +/- 2.81%); format: cell-based
Quadruplex DNA [14] = assay: Stabilization of G4 quadruplex DNA in human U2OS cells assessed as TRF2 foci per cell at 10 uM incubated for 24 hrs by immunofluorescence microscopy (reference value: 15.8 +/- 2.6%); format: cell-based
Quadruplex DNA [15] = assay: Stabilization of G4 quadruplex DNA in human U2OS cells assessed as increase in number of G4 foci at 10 uM incubated for 24 hrs by immunofluorescence microscopy; format: cell-based
U2OS [16] = assay: Induction of DNA:RNA hybrid formation in human U2OS cells assessed as increase in R loop formation at 10 uM incubated for 30 mins by S9.6 immunofluorescence microscopy; format: functional, cell-based
How it was run: (§3)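 U2OS cells were treated at 10 μM for 5–60 min, 24 h after seeding, then fixed in cold methanol and permeabilized with acetone. Stained with S9.6 antibody and anti-nucleolin. The nucleolar signal was subtracted from total nuclear S9.6 fluorescence, and values were normalized to the untreated mean; two biological replicates.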

HeLa [17] = assay: Cytotoxicity against human HeLa cells assessed as reduction in cell viability incubated for 1 hr followed by 48 hrs of recovery in drug free medium by MTT assay; format: functional, cell-based
How it was run: (§4)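 Cells grown in DMEM with 10% FBS and 1% glutamine at 37 °C, 5% CO2, and seeded 25 × 10^4 per well. Treatment began 24 h after seeding and lasted 1 or 24 h, followed by 48 h in drug-free medium. MTT was added for 1 h at 37 °C, then DMSO solubilization and absorbance at 595 nm. IC50 came from linear regression; two independent experiments, each in triplicate.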

U2OS [18] = assay: Induction of DNA:RNA hybrid formation in human U2OS cells assessed as increase in R loop formation at 10 uM incubated for 60 mins by S9.6 immunofluorescence microscopy; format: functional, cell-based; how it was run: as §3
U2OS [19] = assay: Cytotoxicity against human U2OS cells assessed as reduction in cell viability incubated for 24 hrs followed by 48 hrs of recovery in drug-free medium by MTT assay; format: functional, cell-based; how it was run: as §4
U2OS [20] = assay: Induction of DNA damage in human U2OS cells assessed as increase in phosphorylated 53BPI foci colocalization with gammaH2AX foci at 10 uM incubated for 4 hrs by immunofluorescence microscopy; format: functional, cell-based
How it was run: (§5)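 U2OS cells were treated with 10 μM for 4 h, pre-extracted 3 min with CSK buffer containing 0.5% Triton X-100, and fixed in 2% paraformaldehyde. Co-stained 1 h for 53BP1 and γH2AX, with DAPI counterstain. Foci were counted per nucleus and normalized to the untreated mean, across three biological replicates.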

U2OS [21] = assay: Induction of DNA damage in human U2OS cells assessed as increase in gammaH2AX phosphorylation at S139 at 10 uM incubated for 4 hrs by immunofluorescence microscopy; format: functional, cell-based; how it was run: as §5
HeLa [22] = assay: Cytotoxicity against human HeLa cells assessed as reduction in cell viability incubated for 24 hrs followed by 48 hrs of recovery in drug free medium by MTT assay; format: functional, cell-based; how it was run: as §4
U2OS [23] = assay: Cytotoxicity against human U2OS cells assessed as reduction in cell viability incubated for 1 hr followed by 48 hrs of recovery in drug free medium by MTT assay; format: functional, cell-based; how it was run: as §4
U2OS [24] = assay: Induction of genome instability in human U2OS cells assessed as increase in micronuclei formation at 10 uM incubated for 24 hrs by immunofluorescence microscopy; format: functional, cell-based
How it was run: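 U2OS cells were treated for 24 h, fixed in 4% paraformaldehyde, permeabilized with 0.5% Triton X-100, and stained with DAPI. Micronuclei were counted per 100 cells.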

Row | Structure (SMILES) | Activity (Quadruplex DNA [1]) | Activity (Quadruplex DNA [2]) | Activity (Quadruplex DNA [3]) | Activity (Quadruplex DNA [4]) | Activity (Quadruplex DNA [5]) | Activity (Quadruplex DNA [6]) | Activity [7] | Activity (Quadruplex DNA [9]) | Activity (Quadruplex DNA [10]) | Activity (Quadruplex DNA [11]) | Activity (Quadruplex DNA [12]) | ΔTm [8] [°C] | further results
1 | N=C(N)N/N=C/c1cn(C/C=C/c2ccccc2)c2ccccc12 | inactive | inactive | Active | Active | inactive | inactive | inactive | Active | Active | inactive | Active | – | Activity [8]: Active
2 | Nc1ccn2c(/C=N/NC3=NCCN3)c(-c3ccccc3)nc2n1 | inactive | inactive | Active | Active | inactive | inactive | inactive | Active | Active | inactive | Active | > 2 | –
3 | CN(C)c1ccc(Nc2c3ccc(NC(=O)CCN4CCCC4)cc3nc3cc(NC(=O)CCN4CCCC4)ccc23)cc1 | – | – | – | – | – | – | – | – | – | – | – | – | Activity (Quadruplex DNA [13]): 15.2%; Activity (Quadruplex DNA [14]): 19.1%; Activity (Quadruplex DNA [15]): Active
4 | COc1cc2c(/C=N/NC(=N)N)c(Cl)n(C)c2cc1C | inactive | inactive | Active | Active | inactive | inactive | inactive | Active | Active | inactive | Active | > 2 | –
5 | N=C(N)N/N=C/c1c(-c2ccccc2)nc2nc(N)ccn12 | inactive | inactive | inactive | inactive | inactive | inactive | inactive | inactive | inactive | inactive | inactive | – | Activity (U2OS [16]): Active; Activity (Quadruplex DNA [13]): 10.1%; IC50 (HeLa [17]): > 100 µM; Activity (U2OS [18]): Active; IC50 (U2OS [19]): > 50 µM; Activity (U2OS [20]): Active; Activity (U2OS [21]): Active; IC50 (HeLa [22]): > 50 µM; IC50 (U2OS [23]): > 100 µM; Activity (Quadruplex DNA [14]): 15.3%; Activity (U2OS [24]): Active; Activity [8]: inactive; Activity (Quadruplex DNA [15]): inactive
6 | COc1cc2c(/C=N/NC(=N)N)c(Cl)[nH]c2cc1C | inactive | inactive | Active | Active | inactive | inactive | inactive | Active | Active | inactive | Active | > 2 | –
7 | COc1cc2c(/C=N/NC(=N)N)c[nH]c2cc1C | inactive | inactive | Active | Active | inactive | inactive | inactive | Active | Active | inactive | Active | > 2 | –
8 | N=C(N)N/N=C/c1c(Cl)n(C/C=C/c2ccccc2)c2ccccc12 | inactive | inactive | Active | Active | inactive | inactive | inactive | Active | Active | inactive | Active | – | Activity [8]: Active
9 | N=C(N)N/N=C/c1cccc(/C=C2/C(=O)Nc3ccc(Cl)cc32)c1 | inactive | inactive | Active | Active | inactive | inactive | inactive | Active | Active | inactive | Active | > 2 | –
10 | N=C(N)N/N=C/c1cn(Cc2ccccc2)c2ccccc12 | inactive | inactive | Active | Active | inactive | inactive | inactive | Active | Active | inactive | Active | > 2 | –
11 | Cc1cc2c(cc1O)/C(=C\c1cccc(/C=N/NC3=NCCN3)c1)C(=O)N2 | inactive | inactive | Active | Active | inactive | inactive | inactive | Active | Active | inactive | Active | – | Activity [8]: Active
12 | N=C(N)N/N=C/c1cccc(/C=C2/C(=O)Nc3c2ccc2ccccc32)c1 | inactive | inactive | Active | Active | inactive | inactive | inactive | Active | Active | inactive | Active | > 2 | –
13 | O=C1Nc2c(ccc3ccccc23)/C1=C\c1cccc(/C=N/NC2=NCCN2)c1 | inactive | inactive | Active | Active | inactive | inactive | inactive | Active | Active | inactive | Active | > 2 | –
14 | Cc1cc2c(cc1O)/C(=C\c1cccc(/C=N/NC(=N)N)c1)C(=O)N2 | inactive | inactive | Active | Active | inactive | inactive | inactive | Active | Active | inactive | Active | > 2 | –
15 | O=C1Nc2ccc(Cl)cc2/C1=C\c1cccc(/C=N/NC2=NCCN2)c1 | inactive | inactive | Active | Active | inactive | inactive | inactive | Active | Active | inactive | Active | > 2 | –
